Active and inactive are the calls of the source. No cut-off for these calls is given here.
Tests used:
[1] = test system: Cryptosporidium parvum; assay: Antimicrobial activity against Cryptosporidium parvum infected in neonatal BALB/C mouse assessed as reduction in trophozoites in ileum at 5 mg/kg/day, po for 6 days by hematoxylin and eosin staining; assay type: functional; parameters: scale not given: the % may be the effect or the level left
How it was run: (§1)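 Infected neonatal BALB/c mice (10⁵ oocysts orally at 3 days old) dosed orally for 6 days from day 3; killed day 9. 1-cm ileal sections (1–6 cm proximal to appendix), appendix/ileocecal junction, and distal colon were formalin-fixed and H&E-stained. Trophozoites per 1,000 epithelial cells scored blind by two readers on duplicate sections. Per-mouse summary score summed across sections; compared with vehicle controls.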

[2] = test system: Cryptosporidium parvum; assay: Antimicrobial activity against Cryptosporidium parvum infected in neonatal BALB/C mouse assessed as reduction in trophozoites in appendix at 5 mg/kg/day, po for 6 days by hematoxylin and eosin staining; assay type: functional; parameters: scale not given: the % may be the effect or the level left; how it was run: as §1
[3] = test system: Cryptosporidium parvum; assay: Antimicrobial activity against Cryptosporidium parvum infected in human HCT-8 cells after 48 hrs by ELISA; assay type: functional, organism-based; details: HCT-8, 48 h
How it was run: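 HCT-8 monolayers (5 × 10⁴ cells/well, seeded 24 h before) infected with 5 × 10³ Iowa-isolate oocysts in medium with 0.05% bile salts, 90 min at 37°C, then washed. Drug added in growth medium (0.5% DMSO final for DMSO-dissolved drug), 48 h at 37°C. Formalin-fixed; rat anti-sporozoite serum, HRP anti-rat, TMB, A450. Freeze-thawed oocyst background subtracted; % inhibition vs untreated infected wells; triplicate wells, two experiments.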

[4] = test system: Cryptosporidium parvum; assay: Antimicrobial activity against Cryptosporidium parvum infected in neonatal BALB/C mouse assessed as reduction in number of trophozoites at 5 mg/kg/day, po for 6 days; assay type: functional; parameters: scale not given: the % may be the effect or the level left; details: in the assay text read “100 mg/kg/day” for “5 mg/kg/day”; how it was run: as §1
[5] = test system: HCT-8; assay: Cytotoxicity against human HCT8 cells assessed as reduction in viable cells after 48 hrs at 1.6 uM by MTS assay; assay type: cell-based; details: hct-8, 48 h
[6] = test system: Cryptosporidium parvum; assay: Antimicrobial activity against Cryptosporidium parvum infected in neonatal BALB/C mouse assessed as reduction in oocyst shedding at 5 mg/kg/day, po for 6 days treated 3 days postinfection; assay type: functional; parameters: scale not given: the % may be the effect or the level left
How it was run: (§2)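 3-day-old BALB/c mice infected orally with 10⁵ Iowa-isolate oocysts. Oral dosing from day 3 post-infection, 4 or 6 consecutive days, in water with 5% DMSO or 5–10% ethanol final; vehicle controls matched. Euthanized day 9 post-infection. Distal-colon stool smears (2–3 μl) were methanol-fixed and IFA-stained. Oocysts counted over 21 fields at ×400 along a transect; reduction expressed relative to vehicle controls.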

[7] = test system: HCT-8; assay: Cytotoxicity against human HCT8 cells assessed as reduction in viable cells after 48 hrs by MTS assay; assay type: cell-based; details: hct-8, 48 h
[8] = test system: Cryptosporidium parvum; assay: Antimicrobial activity against Cryptosporidium parvum infected in neonatal BALB/C mouse assessed as reduction in oocyst shedding at 5 mg/kg/day, po for 4 days treated 3 days postinfection; assay type: functional; parameters: scale not given: the % may be the effect or the level left; how it was run: as §2
[9] = test system: Cryptosporidium parvum; assay: Antimicrobial activity against Cryptosporidium parvum infected in neonatal BALB/C mouse assessed as reduction in oocyst shedding at 12.5 mg/kg/day, po for 4 days treated 3 days postinfection; assay type: functional; parameters: scale not given: the % may be the effect or the level left; how it was run: as §2
[10] = test system: Cryptosporidium parvum; assay: Antimicrobial activity against Cryptosporidium parvum infected in neonatal BALB/C mouse assessed as reduction in trophozoites in colon at 5 mg/kg/day, po for 6 days by hematoxylin and eosin staining; assay type: functional; parameters: scale not given: the % may be the effect or the level left; how it was run: as §1
[11] = test system: Cryptosporidium parvum; assay: Antimicrobial activity against Cryptosporidium parvum GCH1 infected in MDBK cells after 48 hrs by ELISA; assay type: functional
[12] = test system: Cryptosporidium parvum; assay: Antimicrobial activity against Cryptosporidium parvum infected in neonatal BALB/C mouse assessed as reduction in trophozoites in ileum at 100 mg/kg/day, po for 6 days by hematoxylin and eosin staining; assay type: functional; parameters: scale not given: the % may be the effect or the level left
How it was run: (§3)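 Neonatal BALB/c mice were infected orally with 10⁵ oocysts and dosed orally for 6 days from day 3 postinfection, with necropsy on day 9. 1-cm sections of ileum (1–6 cm proximal to appendix), appendix/ileocecal junction and distal colon were formalin-fixed and H&E-stained. Two blinded readers counted trophozoites per 1,000 epithelial cells on duplicate sections. The per-mouse summary score summed all sections; comparison was against water-vehicle controls.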

[13] = test system: Cryptosporidium parvum; assay: Antimicrobial activity against Cryptosporidium parvum infected in neonatal BALB/C mouse assessed as reduction in number of trophozoites at 5 mg/kg/day, po for 6 days; parameters: scale not given: the % may be the effect or the level left
[14] = test system: Cryptosporidium parvum; assay: Antimicrobial activity against Cryptosporidium parvum infected in neonatal BALB/C mouse assessed as reduction in trophozoites in colon at 100 mg/kg/day, po for 6 days by hematoxylin and eosin staining; assay type: functional; parameters: scale not given: the % may be the effect or the level left; how it was run: as §3
[15] = test system: Cryptosporidium parvum; assay: Antimicrobial activity against Cryptosporidium parvum infected in neonatal BALB/C mouse assessed as reduction in oocyst shedding at 100 mg/kg/day, po for 6 days treated 3 days postinfection; assay type: functional; parameters: scale not given: the % may be the effect or the level left
How it was run: (§4)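 3-day-old BALB/c mice were inoculated orally with 10⁵ Iowa-isolate oocysts, and oral daily dosing started 3 days postinfection; water-treated mice served as vehicle controls. Mice were killed on day 9. Distal-colon stool (2–3 μl) was smeared, methanol-fixed and IFA-stained, and oocysts were counted over 21 fields at ×400. % reduction was taken versus vehicle mice; Mann-Whitney tests were used.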

[16] = test system: Cryptosporidium parvum; assay: Antimicrobial activity against Cryptosporidium parvum infected in neonatal BALB/C mouse assessed as reduction in trophozoites in appendix at 100 mg/kg/day, po for 6 days by hematoxylin and eosin staining; assay type: functional; parameters: scale not given: the % may be the effect or the level left; how it was run: as §3
[17] = test system: Cryptosporidium parvum; assay: Antimicrobial activity against Cryptosporidium parvum infected in neonatal BALB/C mouse assessed as reduction in oocyst shedding at 100 mg/kg/day, po for 4 days treated 3 days postinfection; assay type: functional; parameters: scale not given: the % may be the effect or the level left; how it was run: as §4
[18] = test system: Cryptosporidium parvum; assay: Antimicrobial activity against Cryptosporidium parvum infected in human HCT-8 cells assessed as growth inhibition after 48 hrs by ELISA; assay type: functional
How it was run: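 HCT-8 cells seeded at 5 × 10⁴/well 24 h before infection, then infected with 5 × 10³ Iowa-isolate oocysts in RPMI/10% FBS/0.05% bile salts for 90 min at 37°C and washed. Drug was added and cells incubated 48 h at 37°C, formalin-fixed, then probed with rat anti-sporozoite serum, HRP anti-rat and TMB, read at A450. Freeze-thawed-oocyst background was subtracted; % inhibition was taken versus untreated infected wells. Triplicate wells, two experiments.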

[19] = test system: Cryptosporidium parvum; assay: Antimicrobial activity against Cryptosporidium parvum infected in neonatal ICR swiss mouse assessed as reduction in oocyst shedding at 50 mg/kg/day, po measured on day 6; assay type: functional; parameters: scale not given: the % may be the effect or the level left
[20] = test system: HCT-8; assay: Cytotoxicity against human HCT8 cells assessed as reduction in viable cells at 80 uM by neutral red assay; assay type: cell-based; details: hct-8, 80 µM
[21] = test system: HCT-8; assay: Cytotoxicity against human HCT8 cells assessed as reduction in viable cells at 100 uM by neutral red assay; assay type: cell-based; details: hct-8, 100 µM
[22] = test system: HCT-8; assay: Cytotoxicity against human HCT8 cells assessed as reduction in viable cells by neutral red assay; assay type: cell-based
[23] = test system: Cryptosporidium parvum; assay: Antimicrobial activity against Cryptosporidium parvum infected in neonatal ICR swiss mouse assessed as reduction in oocyst shedding at 150 mg/kg/day, po measured on day 6; assay type: functional; parameters: scale not given: the % may be the effect or the level left
[24] = test system: Cryptosporidium parvum; assay: Antimicrobial activity against Cryptosporidium parvum infected in human HCT-8 cells; assay type: functional, organism-based
[25] = test system: Cryptosporidium parvum; assay: Antimicrobial activity against Cryptosporidium parvum infected in SCID mouse assessed as reduction in parasite burden at 200 mg/kg/day, po for 10 days; assay type: functional, organism-based
[26] = test system: Cryptosporidium parvum; assay: Antimicrobial activity against Cryptosporidium parvum infected in SCID mouse assessed as reduction in parasite burden at 100 mg/kg/day, po for 10 days; assay type: functional, organism-based

## Cc1cc(/C=C/c2ccc3cc(N(C)C)ccc3[n+]2C)c(C)n1-c1ccccc1 [PYRVINIUM]
[1]
  Activity: 90%
[2]
  Activity: 90%
[3]
  IC50: 0.354 µM
[4]
  Activity: 99%
[5]
  Activity: 40%
[6]
  Activity: 96.6%
[7]
  Activity: < 15%
[8]
  Activity: 92.6%
[9]
  Activity: 89.3%
[10]
  Activity: 90%

## NC[C@@H]1O[C@H](O[C@H]2[C@@H](O)[C@H](O[C@@H]3[C@@H](O)[C@H](N)C[C@H](N)[C@H]3O[C@H]3O[C@H](CO)[C@@H](O)[C@H](O)[C@H]3N)O[C@@H]2CO)[C@H](N)[C@@H](O)[C@@H]1O [PAROMOMYCIN]
[11]
  Activity: >80%
[12]
  Activity: 90%
[13]
  Activity: 85%
[3]
  IC50: 711 µM
[14]
  Activity: 90%
[15]
  Activity: 96.4%
[16]
  Activity: 90%
[17]
  Activity: 95%
[18]
  inhibition (INH): 40%
[19]
  Activity: <2%

## CCN(CC)CCCC(C)Nc1ccnc2cc(Cl)ccc12 (stereo not drawn) [CHLOROQUINE]
[20]
  Activity: 12%
[3]
  IC50: 27 µM
[21]
  Activity: 15%
[22]
  Activity: < 5%

## CC(=O)Oc1ccccc1C(=O)Nc1ncc([N+](=O)[O-])s1 [NITAZOXANIDE]
[23]
  Activity: <5%
[24]
  IC50: 3.8 µM
[25]
  Activity: inactive
[26]
  Activity: inactive
